For 17 compounds, IC50 results are on record in ChEMBL document CHEMBL4387788, “Brominated Azaphilones from the Sponge-Associated Fungus Penicillium canescens Strain 4.14.6a” (J Nat Prod, 2019).

One assay has as its system L5178Y. Kind of assay: Cytotoxicity against mouse L5178Y cells assessed as reduction in cell viability incubated for 72 hrs by MTT assay. Type of assay: functional, cell-based. In a few lines: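 MTT assay on L5178Y mouse lymphoma cells. Kahalalide F was the positive control; 0.1% ethylene glycol monomethyl ether in DMSO was the negative control.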
For orientation: Tetrazolium dyes change colour on reduction, which living cells bring about.

A further assay relates to A2780. Put plainly: Cytotoxicity against human A2780 cells assessed as reduction in cell viability incubated for 72 hrs by MTT assay. To be noted: A2780, 72 h. Type of assay: functional, cell-based. The method, boiled down: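 A2780 human ovarian cancer cells were seeded at 9500 cells/well and, after 24 h, exposed to 3.6-fold serial dilutions of compound for 72 h. MTT (5 mg/mL in PBS) was added, and the formazan was dissolved in DMSO. Absorbance was read at 544 and 690 nm. Cisplatin was the positive control and 0.9% sodium chloride the negative control.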

SMILES strings stand for the structures. pIC50: −log10 of the molar value.

The pIC50 is the IC50 on a negative log10 scale, so that one unit is a factor of ten. On to `COc1cc(O)c2c(=O)c3c(C)cc(O)cc3oc2c1`, for which the pIC50 in the assay on L5178Y and in the assay on A2780 was less than 5.00 each time.

Regarding `COC1=CC(=O)C[C@@H](C)[C@]12Oc1cc(OC)cc(OC)c1C2=O`, the negative logarithm of the IC50 (pIC50) in the assay with L5178Y and in the assay on A2780 was less than 5.00 throughout. As for `COc1cc(O)c(C(=O)c2c(C)cc(O)cc2OC)c(O)c1`, the pIC50 in the assay with L5178Y and in the assay with A2780 was less than 5.00 throughout. For `COc1cc(O)c(C(=O)c2c(C)cc(O)cc2OC)c(O)c1Cl`, the pIC50 in the assay with L5178Y and in the assay on A2780 was less than 5.00 in each case. Turning to `COC(=O)Cc1cc(OC)cc(O)c1C(C)=O`, the pIC50 in the assay with L5178Y and in the assay with A2780 was less than 5.00 in each case. Take `COC(=O)c1c(O)cc(OC)c(Cl)c1Oc1c(C)cc(O)cc1OC`: the pIC50 in the assay on L5178Y and in the assay on A2780 was less than 5.00 each time. `COc1cc(O)cc(C)c1C(=O)c1c(O)c(Cl)c(OC)c(Cl)c1O`: the pIC50 with L5178Y and in the assay on A2780 was less than 5.00 throughout. In the case of `COc1cc(C[C@]23COC(/C=C/C=C/C=C/C(=O)O)=CC2=C(Br)C(=O)[C@](C)(OC(=O)C[C@H](O)C[C@@H](C)O)C3=O)c(C(C)=O)c(O)c1O`, the pIC50 in the assay on L5178Y was 4.86; in the assay with A2780 it was 4.43. As to `COC(=O)Cc1cc(O)cc(O)c1C(C)=O`, the negative-log IC50 (pIC50) in the assay with L5178Y and with A2780 was less than 5.00 in each case. As to `COC(=O)c1c(O)cc(OC)c(Cl)c1Oc1c(C)cc(OC)cc1OC`, the pIC50 in the assay on L5178Y and with A2780 was less than 5.00 in each case. Consider `COc1cc(C[C@]23COC(/C=C/C=C/C=C/C(=O)O)=CC2=C(Br)C(=O)[C@@](C)(OC(=O)C[C@H](O)C[C@@H](C)O)C3=O)c(C(C)=O)c(O)c1O`, for which the pIC50 in the assay on L5178Y was 5.05; in the assay on A2780 it was 5.57. With `COC(=O)[C@@]12C(O)=C(C)C(=O)[C@]1(C)C(C)=C[C@H]1[C@]34CC[C@H](OC(C)=O)C(C)(C)[C@H]3[C@H](C[C@@]12C)OC4=O`, the pIC50 with L5178Y and with A2780 was less than 5.00 each time.

On to `CC1(C)C=Cc2cc3c(cc2O1)c(C[C@@H]1NC(=O)C2=CCCN2C1=O)c1n3C=CC1(C)C`, for which the pIC50 with L5178Y and with A2780 was less than 5.00 in each case. As for `C/C=C1\NC(=O)[C@H](Cc2ccccc2)NC(=O)[C@@H](C(C)C)NC(=O)[C@@H]([C@@H](C)CC)NC(=O)[C@H](NC(=O)[C@H](NC(=O)[C@H](CCCN)NC(=O)[C@H]2CCCN2C(=O)[C@H](NC(=O)[C@@H](NC(=O)[C@@H](NC(=O)[C@H](NC(=O)CCCC(C)C)C(C)C)[C@@H](C)O)C(C)C)C(C)C)[C@@H](C)CC)[C@@H](C)OC(=O)[C@H](C(C)C)NC1=O`, the pIC50 with L5178Y is 5.37. As for `COC1=CC(=O)C[C@@H](C)[C@]12Oc1c(Cl)c(OC)cc(OC)c1C2=O` [GRISEOFULVIN], the pIC50 in the assay with L5178Y and in the assay on A2780 was less than 5.00 in each case. As to `Cc1cc(O)cc2oc3cc(O)cc(O)c3c(=O)c12` [NORLICHEXANTHONE], the pIC50 in the assay with L5178Y and with A2780 was less than 5.00 throughout.

In the case of `C=C(C)C1(O)OC(=O)C=C1OC` (stereo not drawn) [PENICILLIC ACID], the negative logarithm of the IC50 (pIC50) in the assay on L5178Y is 5.05; in the assay on A2780 it was less than 5.00.
